According to ChEMBL document CHEMBL4145465, “Design, synthesis and biological evaluation of novel ring-opened cromakalim analogues with relaxant effects on vascular and respiratory smooth muscles and as stimulators of elastin synthesis” (Eur J Med Chem, 2018):
Calls of active or inactive are those of the source. No cut-off for these calls is given here.

What was measured:
Thoracic aorta [1] = experiment: Vasorelaxing activity in Wistar rat endothelium-denuded thoracic aorta ring assessed as reduction in 30 mM KCl-induced contraction after 15 mins in presence of 1 uM glibenclamide; assay type: functional, tissue-based; settings: 0.25 h, in the assay text read “endothelium-intact” for “endothelium-denuded”
Outline: (§1)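 Female Wistar rat aortic rings were contracted with 30 mM KCl while continuously bathed in 1 or 10 µM glibenclamide. Compound in DMSO was added cumulatively up to 300 µM, each step held ≥15 min to a plateau. EC50 was derived by non-linear regression and compared with the EC50 obtained without glibenclamide.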

Thoracic aorta [2] = experiment: Vasorelaxing activity in Wistar rat endothelium-denuded thoracic aorta ring assessed as reduction in 30 mM KCl-induced contraction after 15 mins in presence of 10 uM glibenclamide; assay type: functional, tissue-based; settings: 0.25 h, in the assay text read “endothelium-intact” for “endothelium-denuded”; outline: as §1
Thoracic aorta [3] = experiment: Vasorelaxing activity in Wistar rat endothelium-denuded thoracic aorta ring assessed as reduction in 80 mM KCl-induced contraction after 15 mins; assay type: functional, tissue-based; settings: 0.25 h, in the assay text read “endothelium-intact” for “endothelium-denuded”
Outline: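 Female Wistar rat aortic rings were depolarized with an 80 mM KCl solution (NaCl 43.6 mM). Once the plateau was reached, compound in DMSO was added cumulatively up to 300 µM. EC50 was obtained by non-linear regression of concentration-response curves.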

Trachea [4] = experiment: Tracheorelaxant activity in Wistar rat trachea tonus assessed as reduction in 30 mM KCl-induced contraction after 15 mins; assay type: functional, tissue-based; settings: 0.25 h
Outline: (§2)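 Trachea rings (3-4 mm) from female Wistar rats were held in a 10 ml organ bath under the same conditions as the aorta and contracted with 30 mM KCl. Compound in DMSO was added cumulatively. EC50 was derived by non-linear regression; Emax is % relaxation at 100 µM.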

Trachea [5] = experiment: Tracheorelaxant activity in Wistar rat trachea tonus assessed as reduction in 30 mM KCl-induced contraction at 100 uM after 15 mins relative to control; assay type: functional; settings: 0.25 h; outline: as §2
Trachea/thoracic aorta = experiment: Ratio of EC50 for Wistar rat trachea tonus to EC50 for Wistar rat endothelium-denuded thoracic aorta ring; assay type: functional; settings: in the assay text read “endothelium-intact” for “endothelium-denuded”
Outline: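 Ratio of trachea EC50 to aorta EC50, both measured against 30 mM KCl contraction in female Wistar rat rings, with cumulative compound addition in DMSO and EC50 from non-linear regression.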

VSMC [6] = experiment: Induction of elastin synthesis in rat VSMC at 50 uM after 48 hrs by ELISA relative to control; assay type: functional
Outline: (§3)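 Rat aortic VSMCs (collagenase/elastase digestion of intima-media, grown in DMEM 20% FBS on gelatin) serum-starved overnight in 1% FBS-DMEM, seeded 25000 cells/well, then exposed 48 h to compound in DMSO (<1% final); DMSO-only negative control, diazoxide reference. Fixed cells immunostained for elastin with HRP secondary, TMB substrate, absorbance 450 nm; 5-7 wells per concentration.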

VSMC [7] = experiment: Induction of elastin synthesis in rat VSMC at 20 uM after 48 hrs by ELISA; assay type: functional, cell-based; outline: as §3
[8] = Ionozation constant, pKa of the compound at pH 3 to 12 at 25 degC by UV/VIS spectrophotometric method; assay type: physicochemical
Thoracic aorta [9] = experiment: Vasorelaxing activity in Wistar rat endothelium-intact thoracic aorta ring assessed as reduction in 30 mM KCl-induced contraction after 15 mins; settings: 0.25 h
Thoracic aorta [10] = experiment: Vasorelaxing activity in Wistar rat endothelium-intact thoracic aorta ring assessed as reduction in 30 mM KCl-induced contraction at 300 uM after 15 mins relative to DMSO; settings: 0.25 h

Row | Structure (SMILES) | EC50 (Thoracic aorta [1]) | EC50 (Thoracic aorta [2]) | EC50 (Thoracic aorta [3]) | EC50 (Trachea [4]) | Emax (Trachea [5]) | Ratio EC50 (Trachea/thoracic aorta) | Activity (VSMC [6]) | Activity (VSMC [7]) | pKa [8] | EC50 (Thoracic aorta [9]) | Emax (Thoracic aorta [10])
1 | CC(NC(=O)NS(=O)(=O)c1ccc(Cl)cc1)c1cc(Br)ccc1OCc1ccccc1 (racemic) | 78.4 µM | 54.6 µM | 61.6 µM | 30.8 µM | 161% | 0.5 | Active | inactive | 5.31 | 57.5 µM | 95.1%
2 | COc1ccc(Cl)cc1C(C)NC(=O)N(C)S(=O)(=O)c1ccccc1 (racemic) | 6.7 µM | 8.6 µM | 5.3 µM | 1.7 µM | 154% | 0.2 | Active | Active |  | 7.2 µM | 103%
3 | Cc1ccc(OCc2ccccc2)c(C(C)NC(=O)NS(=O)(=O)c2ccc(Cl)cc2)c1 (racemic) | 90.5 µM | 69.3 µM | 60.9 µM | 30.4 µM | 172% | 0.5 | inactive | inactive |  | 65.3 µM | 126%
4 | CC1(C)Oc2ccc(C#N)cc2[C@H](N2CCCC2=O)[C@H]1O [(-)-CROMAKALIM] | 3.4 µM | 87.2 µM | 191 µM | 124 µM | 70.1% | 956.9 |  |  |  | 0.13 µM | 
5 | COc1ccc(CCN(C)CCCC(C#N)(c2ccc(OC)c(OC)c2)C(C)C)cc1OC (centres undefined) [VERAPAMIL] | 0.07 µM | 0.07 µM | 0.05 µM | 0.89 µM |  | 28.7 |  |  |  | 0.06 µM | 
